ChEMBL document CHEMBL1121679, “Gastric antisecretory agents. 1. Antisecretory and antiulcer activity of 5H-[1]benzopyrano[2,3-b]pyridin-5-ylureas and 5H-[1]benzothiopyrano[2,3-b]pyridin-5-ylureas” (1981)

How the values were obtained:
Canis familiaris [1] = experiment: Antisecretory activity was evaluated in adult mongrel dog after po administration at 8 mg/kg of dose, expressed as reduction of gastric output; assay type: functional, Canis lupus familiaris, Stomach
Outline: (§1)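 Conscious mongrel dogs with surgical Heidenhain pouches. Histamine was infused iv at 0.4 (μg/kg)/min, giving 50–60% of maximal acid output. The test agent was given iv or orally by gavage 1 h into the infusion. Acid output (volume × titrated acid) was collected in 30-min fractions and summed over 3 h, then compared with control runs in the same dog. Usually a single dog per compound.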

Rattus norvegicus [2] = experiment: Antisecretory activity was evaluated in pylorus ligated rat after ip administration at 40 mg/kg of dose, expressed as reduction of gastric output; conditions: route intraperitoneal
Canis familiaris [3] = experiment: Antisecretory activity was evaluated in adult mongrel dog after iv administration at 5 mg/kg of dose, expressed as reduction of gastric output; assay type: functional, Canis lupus familiaris, Stomach; outline: as §1
Rattus norvegicus [4] = experiment: Compound was measured for percentage inhibition of aspirin-induced ulcers at 20 mg/kg after po administration; assay type: functional
Outline: (§2)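 Rats fasted 24 h received the test agent orally in 0.4% methylcellulose-saline, then 1 h later 100 mg/kg aspirin orally. Stomachs were removed 4 h after aspirin and opened along the greater curvature, and ulcers were counted under a 2× magnifier. Inhibition was based on mean lesion number vs controls. Eight rats per compound; Student's t test.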

Rattus norvegicus [5] = experiment: Compound was measured for percentage inhibition of aspirin-induced ulcers at 30 mg/kg after po administration; assay type: functional; outline: as §2
Canis familiaris [6] = experiment: Compound was measured for percentage reduction in insulin hypoglycemia stimulated canine gastric acid secretion after iv administration at 5 mg/kg dosage; assay type: functional, Canis lupus familiaris, Stomach
Outline: (§3)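 Dogs with simple gastric fistulas. The test agent (iv or oral) was given at the time of regular insulin injection. Gastric collections were made for 3 h, and percent reduction of acid output was calculated against control studies in the same animals; n per entry as reported.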

Canis familiaris [7] = experiment: Compound was measured for percentage reduction in insulin hypoglycemia stimulated canine gastric acid secretion after po administration at 8 mg/kg dosage; assay type: functional, Canis lupus familiaris, Stomach; outline: as §3
Rattus norvegicus [8] = experiment: Compound was measured for percentage inhibition of aspirin-induced ulcers at 10 mg/kg after po administration; assay type: functional; outline: as §2
Canis familiaris [9] = experiment: Compound was measured for percentage reduction in dimaprit stimulated canine gastric acid secretion after iv administration at 5 mg/kg dosage; assay type: functional, Canis lupus familiaris, Stomach
Outline: (§4)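 Heidenhain pouch dogs. Acid output was summed over 3 h after dosing and expressed as percent reduction relative to control studies in the same animal; n per entry as reported.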

Canis familiaris [10] = experiment: Compound was measured for percentage reduction in food stimulated canine gastric acid secretion after iv administration at 5 mg/kg dosage; assay type: functional, Canis lupus familiaris, Stomach
Outline: (§5)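 Heidenhain pouch dogs given the test agent (iv or oral) together with a meal of 250 g ground cooked beef hearts. Acid output was collected and expressed as percent reduction relative to control studies in the same animal; n per entry as reported.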

Canis familiaris [11] = experiment: Compound was measured for percentage reduction in food stimulated canine gastric acid secretion after po administration at 8 mg/kg dosage; assay type: functional, Canis lupus familiaris, Stomach; outline: as §5
Rattus norvegicus [12] = experiment: Compound was measured for percentage inhibition of aspirin-induced ulcers at 3 mg/kg after po administration; assay type: functional; outline: as §2
Canis familiaris [13] = experiment: Compound was measured for percentage reduction in food stimulated canine gastric acid secretion after iv administration at 5 mg/kg dosag; assay type: functional, Canis lupus familiaris, Stomach; outline: as §5
Canis familiaris [14] = experiment: Compound was measured for percentage reduction in dimaprit stimulated canine gastric acid secretion after po administration at 8 mg/kg dosage; assay type: functional, Canis lupus familiaris, Stomach; outline: as §4

Row | SMILES | Reduction (Canis familiaris [1]) | Reduction (Rattus norvegicus [2]) | Reduction (Canis familiaris [3]) | other results
1 | CNC(=O)N(C)C1c2cc(OC)ccc2Oc2ncccc21 (stereo unspecified) | <30% | 59% | 51% | 
2 | CNC(=O)N(C)C1c2ccccc2Oc2ccncc21 (stereo unspecified) |  | 77% | <30% | 
3 | CN1CCN(C(=O)N(C)C2c3ccccc3Oc3ncccc32)CC1 (stereo unspecified) | <30% | 94% | <30% | 
4 | CN(C)C(=O)N(C)C1c2ccccc2Oc2ncccc21 (stereo unspecified) |  | 96% | <30% | inhibition in vivo at 20 mg/kg (Rattus norvegicus [4]): 100%
5 | CNC(=O)N(C)C1c2ccc(OC)cc2Oc2ncccc21 (stereo unspecified) | <30% | 60% | 54% | 
6 | CN(C(=O)Nc1ccccc1)C1c2ccccc2Oc2ncccc21 (stereo unspecified) | <30% | 45% | 55% | 
7 | CNC(=O)N(C)C1c2ccc(C)cc2Oc2ncccc21 (stereo unspecified) | <30% | 81% | 75% | 
8 | CN(C(=O)NC(C)(C)C)C1c2ccccc2Oc2ncccc21 (stereo unspecified) | <30% | 82% | 35% | 
9 | CNC(=O)N(C)C1c2cccnc2Oc2c(F)cccc21 (stereo unspecified) |  | 35% | <30% | 
10 | NC(=O)NC1c2ccccc2Oc2ncccc21 (stereo unspecified) |  | 46% | 36% | 
11 | CNC(=O)N(C)C1c2cc([N+](=O)[O-])ccc2Oc2ncccc21 (stereo unspecified) |  | 71% | <30% | 
12 | CNC(=O)N(C)C1c2cc(CO)ccc2Oc2ncccc21 (stereo unspecified) |  | <30% | <30% | 
13 | CNC(=O)N(C)C1c2cc(Cl)c(C)cc2Oc2ncccc21 (stereo unspecified) |  | 65% | <30% | 
14 | CNC(=O)NC1c2ccccc2Oc2ncccc21 (stereo unspecified) |  | 54% | 31% | 
15 | CNC(=O)N(C)C1c2cc(F)ccc2Oc2ncccc21 (stereo unspecified) | <30% | 68% | 63% | 
16 | CN(C(N)=O)C1c2ccccc2Oc2ncccc21 (stereo unspecified) |  | 70% | 30% | 
17 | CNC(=O)N(C)C1c2cc(C(=O)OC)ccc2Oc2ncccc21 (stereo unspecified) |  | <30% | <30% | 
18 | CN(C(=O)N1CCOCC1)C1c2ccccc2Oc2ncccc21 (stereo unspecified) | <30% | 95% | 64% | 
19 | CN(C)C(=O)NC1c2ccccc2Oc2ncccc21 (stereo unspecified) | <30% | 95% | 35% | inhibition in vivo at 30 mg/kg (Rattus norvegicus [5]): 74%
20 | CNC(=O)N(C)C1c2ccccc2Oc2ncccc21 (stereo unspecified) | <30% |  | 84% | Reduction (Canis familiaris [6]): 79%; Reduction (Canis familiaris [7]): <30%; inhibition in vivo at 30 mg/kg (Rattus norvegicus [5]): 100%; inhibition in vivo at 10 mg/kg (Rattus norvegicus [8]): 89%; Reduction (Canis familiaris [9]): 58%; Reduction (Canis familiaris [10]): 69%; Reduction (Canis familiaris [11]): <30%; inhibition in vivo at 3 mg/kg (Rattus norvegicus [12]): 51%
21 | CN(C(=O)N1CCCCC1)C1c2ccccc2Oc2ncccc21 (stereo unspecified) |  | 72% | 31% | 
22 | CNC(=O)N(C)C1c2ccc(C(F)(F)F)cc2Oc2ncccc21 (stereo unspecified) |  | 46% | <30% | 
23 | CNC(=O)N(C)C1c2ccccc2Sc2ncccc21 (stereo unspecified) | <30% | 96% | 80% | Reduction (Canis familiaris [13]): 78%; Reduction (Canis familiaris [6]): 97%; Reduction (Canis familiaris [7]): 62%; inhibition in vivo at 30 mg/kg (Rattus norvegicus [5]): 100%; Reduction (Canis familiaris [14]): <30%; inhibition in vivo at 10 mg/kg (Rattus norvegicus [8]): 68%; Reduction (Canis familiaris [9]): 78%; Reduction (Canis familiaris [11]): <30%; inhibition in vivo at 3 mg/kg (Rattus norvegicus [12]): 0%
24 | CNC(=O)N(C)C1c2cc(C)ccc2Oc2ncccc21 (stereo unspecified) | <30% | 71% | 62% | 
25 | CNC(=O)N(C)C1c2ccccc2S(=O)(=O)c2ncccc21 (stereo unspecified) |  | <30% | <30% | 
26 | CNC(=O)N(C)C1c2ccccc2Oc2cccnc21 (stereo unspecified) | 34% | 37% | 38% | 
27 | CNC(=O)N(C)C1c2cccnc2Oc2cccc(C(F)(F)F)c21 (stereo unspecified) |  | 71% | <30% | 
28 | CN/C(=N\CCSCc1nc[nH]c1C)NC#N [CIMETIDINE] | 86% | 74% | 84% | inhibition in vivo at 10 mg/kg (Rattus norvegicus [8]): 67%
29 | CNC(=O)N(C)C1c2cccnc2Oc2c(Cl)cccc21 (stereo unspecified) |  | 60% | <30% | 
